Source: article PMC3523390 (Molecular pharmacology, 2010)
Like-named read-outs stand apart in the source and are kept apart here.

Assays:
[1] = target: T1, hPPARγ LBD (Homo sapiens, UniProt P37231); experiment: LanthaScreen TR-FRET PPARγ competitive ligand binding assay; details: for Ki: hPPARγ LBD, displacement of Fluormone Pan-PPAR Green, Cheng-Prusoff
T1 sequence (P37231 238-503 limits assumed): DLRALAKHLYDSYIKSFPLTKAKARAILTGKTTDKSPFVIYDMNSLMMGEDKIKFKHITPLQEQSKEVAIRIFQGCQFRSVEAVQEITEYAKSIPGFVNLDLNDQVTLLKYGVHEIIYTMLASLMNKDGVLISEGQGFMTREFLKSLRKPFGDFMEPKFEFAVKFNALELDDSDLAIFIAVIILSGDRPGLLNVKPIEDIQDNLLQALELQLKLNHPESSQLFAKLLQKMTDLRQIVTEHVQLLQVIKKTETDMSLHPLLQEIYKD

[2] = test system: 3T3-L1 preadipocytes; experiment: 3T3-L1 adipocyte differentiation; type: cell-based, rodent; details: 10 μM compound, 7 to 8 days
Summary of the method: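 Mouse 3T3-L1 preadipocytes grown in DMEM with 10% calf serum to confluence (day −2), held 2 more days, then switched at day 0 to DMEM with 10% FCS, 1 μg/ml insulin and test compound (DMSO ≤0.1% final). Medium renewed every 2 days to day 7–8. Cells formalin-fixed 1 h, Oil Red O-stained 10 min, photographed; bound dye eluted in isopropanol, read at 550 nm.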

[3] = target: T2, Mouse PPARγ (Mus musculus, UniProt P37238); experiment: PPAR luciferase reporter gene transactivation in HEK-293 cells; type: cell-based; details: for Mouse PPARγ Maximal Fold Activation: fold induction vs DMSO
T2 sequence (P37238 1-505): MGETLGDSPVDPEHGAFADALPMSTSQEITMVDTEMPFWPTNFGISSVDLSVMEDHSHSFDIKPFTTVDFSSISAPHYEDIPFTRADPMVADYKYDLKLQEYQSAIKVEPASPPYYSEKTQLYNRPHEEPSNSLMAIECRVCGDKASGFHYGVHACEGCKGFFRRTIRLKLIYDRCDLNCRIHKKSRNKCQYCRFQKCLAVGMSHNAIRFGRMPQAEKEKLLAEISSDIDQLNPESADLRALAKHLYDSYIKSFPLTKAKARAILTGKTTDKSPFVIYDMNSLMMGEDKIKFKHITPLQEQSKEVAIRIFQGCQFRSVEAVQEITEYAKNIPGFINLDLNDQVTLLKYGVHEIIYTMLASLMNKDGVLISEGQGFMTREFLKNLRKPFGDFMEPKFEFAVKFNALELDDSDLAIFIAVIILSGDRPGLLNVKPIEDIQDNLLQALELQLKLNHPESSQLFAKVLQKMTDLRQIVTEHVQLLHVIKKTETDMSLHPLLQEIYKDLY

[4] = target: T3, hPPARγ (Homo sapiens, UniProt P37231); experiment: as above; type: cell-based; details: for hPPARγ Maximal Fold Activation / EC50: HEK-293, 18 h, N.D. = not detected up to 100 μM; for hPPARγ Maximal Fold Activation: fold induction vs DMSO; for concentration to reach saturation response (maximal activation): hPPARγ luciferase reporter, HEK-293; for EC50: read-out: hPPARγ EC50
T3 sequence (P37231 1-477 isoform P37231-2): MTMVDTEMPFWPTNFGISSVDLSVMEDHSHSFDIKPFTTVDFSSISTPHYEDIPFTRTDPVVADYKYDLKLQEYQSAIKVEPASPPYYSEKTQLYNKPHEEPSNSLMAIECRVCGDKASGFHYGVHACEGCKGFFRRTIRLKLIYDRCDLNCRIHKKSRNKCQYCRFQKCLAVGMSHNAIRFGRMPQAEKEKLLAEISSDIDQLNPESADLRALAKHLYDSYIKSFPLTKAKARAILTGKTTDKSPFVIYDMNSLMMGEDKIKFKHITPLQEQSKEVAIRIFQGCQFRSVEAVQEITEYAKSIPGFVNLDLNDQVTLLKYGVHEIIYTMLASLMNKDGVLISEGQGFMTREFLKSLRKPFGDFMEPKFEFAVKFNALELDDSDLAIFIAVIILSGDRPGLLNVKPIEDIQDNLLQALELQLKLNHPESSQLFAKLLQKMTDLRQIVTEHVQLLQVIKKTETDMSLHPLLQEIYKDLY

[5] = test system: type 2 diabetic Goto-Kakizaki rats; details: ref Sohn et al., 2007; cited from earlier work
[6] = test system: 3T3-L1 cells and C3H10T1/2 cells; details: ref Choi et al., 2009; cited from earlier work
[7] = target: T1, hPPARγ LBD; experiment: LanthaScreen TR-FRET PPARγ coactivator; type: biochemical; details: 1 h incubation, 520 nm/495 nm ratio
[8] = target: T4, hPPARα (Homo sapiens, UniProt Q07869); experiment: PPAR luciferase reporter gene transactivation in HEK-293 cells; type: cell-based; details: HEK-293, 18 h, fold induction vs DMSO; N.D. = not detected up to 100 μM
T4 sequence (Q07869 1-468): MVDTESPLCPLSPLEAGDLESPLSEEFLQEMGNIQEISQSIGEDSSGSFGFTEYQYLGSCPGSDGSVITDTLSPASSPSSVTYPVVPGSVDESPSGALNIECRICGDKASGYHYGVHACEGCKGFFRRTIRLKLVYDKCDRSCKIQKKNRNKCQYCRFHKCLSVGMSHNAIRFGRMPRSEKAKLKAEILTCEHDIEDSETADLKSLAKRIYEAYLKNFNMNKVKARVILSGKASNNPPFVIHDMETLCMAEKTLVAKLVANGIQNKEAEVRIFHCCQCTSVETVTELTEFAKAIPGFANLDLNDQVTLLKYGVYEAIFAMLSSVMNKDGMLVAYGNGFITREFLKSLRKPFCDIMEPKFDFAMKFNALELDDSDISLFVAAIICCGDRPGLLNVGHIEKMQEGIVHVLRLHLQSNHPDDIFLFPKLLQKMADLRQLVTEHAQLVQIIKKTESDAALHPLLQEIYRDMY

[9] = HEK-293, 18 h, N.D. = not detected up to 100 μM
[10] = read-out: Mouse PPARγ EC50, HEK-293, 18 h, N.D. = not detected up to 100 μM

Ki [1] [nM]	Mouse PPARγ Maximal Fold Activation [3, 9]	EC50 [3, 10] [nM]	hPPARγ Maximal Fold Activation [4]	concentration to reach saturation response (maximal activation) [4]	EC50 [4] [nM]	SMILES	adipogenic activity (differentiation to adipocytes, Oil Red O) [2]	also measured
240	2.93	930	3.58	approximately 1 μM	620	C=CCc1cc(OC)c(O)c(-c2cc(CC=C)cc(OC)c2O)c1 [Compound 1, dieugenol]	induced 3T3-L1 preadipocyte differentiation	
320	2.98	380	3.34	approximately 1 μM	330	CCCc1cc(OC)c(O)c(-c2cc(CCC)cc(OC)c2O)c1 [Compound 2, tetrahydrodieugenol]	induced 3T3-L1 preadipocyte differentiation	
						C=CCc1ccc(O)c(-c2cc(CC=C)ccc2O)c1 [Compound 3, magnolol]	induced 3T3-L1 preadipocyte differentiation	EC50 [3]: 1140 nM; fasting blood glucose [5]: decreased; plasma insulin levels [5]: decreased; adipocyte differentiation [6]: enhances adipocyte differentiation
						C=CCc1ccc(O)c(OC)c1 [Compound 4, eugenol, reference compound]	no adipogenic activity	binding to the hPPARγ LBD ([1]; test concentrations up to 100 μM): did not bind to the receptor at all; TRAP220/DRIP-2 coactivator peptide recruitment to the PPARγ LBD [7]: not active
						CC(C)(Sc1ccc(CCN(CCCCC2CCCCC2)C(=O)NC2CCCCC2)cc1)C(=O)O [GW7647]		hPPARα Maximal Fold Activation [8]: 3.09
